From ChEMBL document CHEMBL4616665, “Synthesis and Identification of a Novel Lead Targeting Survivin Dimerization for Proteasome-Dependent Degradation” (J Med Chem, 2020)
Activity calls are given as the source filed them. The rule behind the calls is not given here.

Legend:
[1] = test system: PC-3; assay: Cytotoxicity against human PC3 cells assessed as reduction in cell viability by MTT assay; format: functional, cell-based
[2] = test system: LNCaP C4-2; assay: Cytotoxicity against human C4-2 cells assessed as reduction in cell viability measured after 72 hrs by methylene blue staining based assay; format: functional; conditions: LNCaP C4-2, 72 h
Outline: (§1)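 Methylene blue survival assay. Prostate cancer cells in RPMI with 10% FBS were seeded at 2000–3500 cells/well and exposed to a concentration series for 72 h. Cells were then methanol-fixed, stained with 1% methylene blue in 10 mM borate for 1 h, washed, and the dye dissolved in ethanol/0.1 M HCl (1:1). OD650nm was read. IC50 came from fitted dose–response curves; three independent experiments.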

[3] = test system: PC-3; assay: Cytotoxicity against human PC3 cells assessed as reduction in cell viability measured after 72 hrs by methylene blue staining based assay; format: functional; conditions: PC-3, 72 h; outline: as §1
[4] = test system: LNCaP C4-2; assay: Down regulation of XIAP expression in human C4-2 cells by Western blot analysis; format: functional, cell-based
[5] = test system: LNCaP C4-2; assay: Down regulation of survivin expression in human C4-2 cells by Western blot analysis; format: functional, cell-based
[6] = test system: PC-3; assay: Down regulation of survivin expression in human PC3 cells by Western blot analysis; format: functional, cell-based
[7] = organism: Homo sapiens; assay: Inhibition of p53-large T antigen (unknown origin) dimerization assessed as reduction in SEAP reporter expression measured after 24 hrs by mammalian two hybrid assay
Outline: (§2)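 Mammalian two-hybrid assay in DU145 cells seeded at 1 × 10^5/well, cultured 24 h, then transfected with GAL4-DBD (pBIND) and VP16 (pACT) fusions plus pGSEAP reporter and a firefly luciferase plasmid. Survivin–survivin or p53–large T antigen pairs were used; vector served as control. Two days later, cells were treated for 24 h. SEAP was measured by chemiluminescence and normalized using luciferase for transfection efficiency.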

[8] = test system: DU-145; assay: Effect on basal SEAP reporter activity in human DU145 cells measured after 24 hrs by mammalian two hybrid assay; format: ADME, cell-based; conditions: du-145, 24 h; outline: as §2
[9] = test system: LNCaP C4-2; assay: Cytotoxicity against human C4-2 cells transfected with pcDNA3.1 assessed as reduction in cell viability measured after 72 hrs by methylene blue staining based assay; format: functional; conditions: LNCaP C4-2, 72 h; outline: as §1
[10] = test system: LNCaP C4-2; assay: Cytotoxicity against human C4-2 cells transfected with HA-tagged survivin assessed as reduction in cell viability measured after 72 hrs by methylene blue staining based assay; format: functional; conditions: LNCaP C4-2, 72 h
[11] = test system: PC-3; assay: Down regulation of XIAP expression in human PC3 cells by Western blot analysis; format: functional, cell-based
[12] = test system: LNCaP C4-2; assay: Down regulation of CIAP1 expression in human C4-2 cells by Western blot analysis; format: functional, cell-based
[13] = test system: PC-3; assay: Down regulation of CIAP1 expression in human PC3 cells by Western blot analysis; format: functional, cell-based
[14] = test system: LNCaP C4-2; assay: Down regulation of CIAP2 expression in human C4-2 cells by Western blot analysis; format: functional, cell-based
[15] = test system: PC-3; assay: Down regulation of CIAP2 expression in human PC3 cells by Western blot analysis; format: functional, cell-based
[16] = target: Baculoviral IAP repeat-containing protein 5 (Homo sapiens) (UniProt O15392); assay: Inhibition of survivin homodimerization in human C4-2 cells assessed as increase in survivin degradation by measuring survivin half life at 10 uM incubated up to 6 hrs in presence of cycloheximide by Western blot analysis (reference value: 2.2 hrs); format: cell-based; conditions: LNCaP C4-2
Sequence of Baculoviral IAP repeat-containing protein 5 (Homo sapiens) (O15392 whole entry): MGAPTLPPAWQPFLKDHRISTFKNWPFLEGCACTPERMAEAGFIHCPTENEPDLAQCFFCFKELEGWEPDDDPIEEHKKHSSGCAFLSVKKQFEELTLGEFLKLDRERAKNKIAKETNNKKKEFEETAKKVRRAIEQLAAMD
Outline: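 C4-2 or PC-3 cells were pretreated with 10 μM cycloheximide for 1 h, then chased with or without 10 μM compound, or with DMSO, for 0–6 h. Remaining survivin was measured by Western blot with actin as loading control. Band densities were quantified from three independent experiments to derive half-life.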

[17] = target: Baculoviral IAP repeat-containing protein 5 (Homo sapiens) (UniProt O15392); assay: Inhibition of survivin homodimerization in human C4-2 cells assessed as increase in survivin degradation in presence of proteasome inhibitor MG132 by Western blot analysis; format: cell-based; conditions: LNCaP C4-2
Outline: (§3)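 Cells were pretreated for 1 h with proteasome inhibitor MG132 or bortezomib before compound treatment. Survivin was then assessed by Western blot with actin loading control, quantified from three independent experiments.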

[18] = target: Baculoviral IAP repeat-containing protein 5 (Homo sapiens) (UniProt O15392); assay: Inhibition of survivin homodimerization in human C4-2 cells assessed as increase in survivin degradation in presence of proteasome inhibitor bortezomib by Western blot analysis; format: cell-based; conditions: LNCaP C4-2; outline: as §3
[19] = test system: LNCaP C4-2; assay: Induction of apoptosis in human C4-2 cells assessed as increase in cleavage of caspase-3 by Western blot analysis; format: functional, cell-based
Outline: (§4)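 C4-2 or PC-3 cells were treated at a range of concentrations, and cleaved caspase 3 was measured by Western blot. Quantification was from three independent experiments.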

[20] = test system: PC-3; assay: Induction of apoptosis in human PC3 cells assessed as increase in cleavage of caspase-3 by Western blot analysis; format: functional, cell-based; outline: as §4
[21] = test system: LNCaP C4-2; assay: Induction of apoptosis in human C4-2 cells at 3 uM measured after 48 hrs by Annexin V-FITC/propidium iodide staining based flow cytometry relative to control; format: functional
Outline: (§5)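 C4-2 or PC-3 cells were treated with 3 μM compound or DMSO for 48 h, harvested, washed, and stained with annexin V-FITC and propidium iodide. Apoptosis was analysed by flow cytometry with excitation at 488 […]; three independent experiments.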

[22] = test system: PC-3; assay: Induction of apoptosis in human PC3 cells at 3 uM measured after 48 hrs by Annexin V-FITC/propidium iodide staining based flow cytometry relative to control; format: functional; outline: as §5
[23] = test system: PC-3; assay: Antitumor activity against human PC3 cells xenografted in NSG mouse assessed as suppression of tumor growth at 100 mg/kg, po administered via gavage every other day for 10 times and measured every 2 days during compound dosing; format: functional, organism-based
Outline: (§6)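 PC-3 cells (3 × 10^6, in media) implanted in hind flanks of 6-week-old male NSG mice. Once tumors reached ~100 mm3, mice were randomized into two groups of 5. Vehicle (90% corn oil/10% DMSO) or 100 mg/kg was given by oral gavage every other day for ten doses. Body weight and tumor size were measured every 2 days. At sacrifice, tumors were excised for survivin Western blot and staining, and major organs were wet-weighed.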

[24] = Toxicity in NSG mouse xenografted in human PC3 cells assessed as effect on body weight at 100 mg/kg, po administered via gavage every other day for 10 times and measured every 2 days during compound dosing; format: organism-based, PC-3; conditions: in vivo, 48 h; outline: as §6
[25] = Toxicity in NSG mouse xenografted in human PC3 cells assessed as effect on heart weight at 100 mg/kg, po administered via gavage every other day for 10 times and measured post last dose; format: organism-based, PC-3; conditions: in vivo; outline: as §6
[26] = Toxicity in NSG mouse xenografted in human PC3 cells assessed as effect on liver weight at 100 mg/kg, po administered via gavage every other day for 10 times and measured post last dose; format: organism-based, PC-3; conditions: in vivo; outline: as §6
[27] = Toxicity in NSG mouse xenografted in human PC3 cells assessed as effect on kidney weight at 100 mg/kg, po administered via gavage every other day for 10 times and measured post last dose; format: organism-based, PC-3; conditions: in vivo; outline: as §6
[28] = Toxicity in NSG mouse xenografted in human PC3 cells assessed as effect on lung weight at 100 mg/kg, po administered via gavage every other day for 10 times and measured post last dose; format: organism-based, PC-3; conditions: in vivo; outline: as §6
[29] = Toxicity in NSG mouse xenografted in human PC3 cells assessed as effect on stomach weight at 100 mg/kg, po administered via gavage every other day for 10 times and measured post last dose; format: organism-based, PC-3; conditions: in vivo; outline: as §6
[30] = test system: PC-3; assay: Antitumor activity against human PC3 cells xenografted in NSG mouse assessed as reduction in tumor size at 100 mg/kg, po administered via gavage every other day for 10 times and measured post last dose; format: functional, organism-based; outline: as §6
[31] = test system: PC-3; assay: Antitumor activity against human PC3 cells xenografted in NSG mouse assessed as change in tumor color at 100 mg/kg, po administered via gavage every other day for 10 times and measured post last dose; format: functional, organism-based; outline: as §6
[32] = target: Baculoviral IAP repeat-containing protein 5 (Homo sapiens) (UniProt O15392); assay: In vivo inhibition of survivin in NSG mouse xenografted in human PC3 cells assessed as reduction in survivin expression at 100 mg/kg, po administered via gavage every other day for 10 times and measured post last dose by Western blot analysis; format: functional, organism-based; conditions: PC-3; outline: as §6
[33] = target: Baculoviral IAP repeat-containing protein 5 (Homo sapiens) (UniProt O15392); assay: In vivo inhibition of survivin in NSG mouse xenografted in human PC3 cells assessed as reduction in survivin expression at 100 mg/kg, po administered via gavage every other day for 10 times and measured post last dose by immunofluorescence analysis; format: functional, organism-based; conditions: PC-3; outline: as §6
[34] = Solubility of the compound in corn oil; format: physicochemical
[35] = target: Baculoviral IAP repeat-containing protein 5 (Homo sapiens) (UniProt O15392); assay: Inhibition of survivin homodimerization in human PC3 cells assessed as increase in survivin degradation by measuring survivin half life at 10 uM incubated up to 6 hrs in presence of cycloheximide by Western blot analysis (reference value: 2.3 hrs); conditions: PC-3

`O=C1N=c2ccc(Nc3nc4nonc4nc3N/N=C/c3ccccc3OCc3ccc(Cl)cc3Cl)cc2=N1` showed an IC50 [1] of 60.3 µM.

With `CC(C)(C)c1ccc(Nc2nc3ccccc3nc2Nc2ccc(C(C)(C)C)cc2)cc1` the IC50 [2] was 18.6 µM and the IC50 [3] was 18.2 µM.

With `Fc1ccc(Nc2nc3ccccc3nc2Nc2ccc(F)cc2)cc1` the Activity [4] was “inactive”, the Activity [5] was “Active” and the Activity [6] was “Active”. For the same compound, the IC50 [2] was 3.1 µM, the IC50 [3] was 4.8 µM and the inhibition [7] was “inactive”. For the same compound, the Activity [8] was “Non-Toxic”, the IC50 [9] was 2 µM and the IC50 [10] was 7 µM. The Activity [11] was “inactive”, the Activity [12] was “inactive” and the Activity [13] was “inactive”. The Activity [14] was “inactive”, the Activity [15] was “inactive” and the T1/2 [16] was 50 min. The inhibition [17] was “inactive”, the inhibition [18] was “inactive” and the Activity [19] was “Dose-dependent effect”. The Activity [20] was “Dose-dependent effect”, the Activity [21] was 48% and the Activity [22] was 39%. The Activity [23] was “Active”, the Activity [24] was “Non-Toxic” and the Activity [25] was “Non-Toxic”. For the same compound, the Activity [26] was “Non-Toxic”, the Activity [27] was “Non-Toxic” and the Activity [28] was “Non-Toxic”. The Activity [29] was “Non-Toxic”, the Activity [30] was “Active” and the Activity [31] was “Active”. For the same compound, the inhibition [32] was “Active”, the inhibition [33] was “Active” and the solubility [34] was “Soluble”. For the same compound, the T1/2 [35] was 25 min.

`Cc1cccc(Nc2nc3nonc3nc2N/N=C/c2ccc(-c3ccc(Cl)c([N+](=O)[O-])c3)o2)c1C` gave an IC50 [1] of 7.2 µM.

`Cc1ccc(-c2ccc(/C=N/Nc3nc4nonc4nc3Nc3ccc(Br)cc3)o2)cc1Cl` gave an IC50 [1] of 3.3 µM.

`O=C(Nc1nc2ccccc2nc1Nc1ccc(F)cc1)c1ccc2c(c1)OCO2` showed an IC50 [2] of 14.3 µM and an IC50 [3] of 20.7 µM.

Work on `Cc1cccc(Nc2nc3ccccc3nc2Nc2cccc(C)c2C)c1C` yielded an IC50 [2] of 17.6 µM and an IC50 [3] of 24.8 µM.

For `Cc1cccc(Nc2nc3nonc3nc2N/N=C/c2cc3c(cc2[N+](=O)[O-])OCO3)c1C`, the IC50 [1] was 2.6 µM.

Compound `CCOC(=O)c1ccc(Nc2nc3nonc3nc2N/N=C/c2c[nH]nc2-c2ccccc2)cc1` has an IC50 [1] of 3.5 µM.

For `Cc1cccc(Nc2nc3nonc3nc2N/N=C/c2ccc(-c3cccc(C(=O)O)c3)o2)c1C`, the IC50 [2] was 9.1 µM and the IC50 [3] was 8.1 µM.

Work on `O=C(Nc1nc2ccccc2nc1Nc1ccc(F)cc1)c1ccccc1` yielded an IC50 [2] of 12.7 µM and an IC50 [3] of 19.7 µM.
